Results on six molecules are retold here after publication PMC11792172 (Journal of natural products, 2025).

Molecules are shown by their SMILES. Where two headings read alike, the source gives them in different places.

For assay [1], the system named is Na+/K+-ATPase (NKA). The assay is described as follows: Na+/K+-ATPase activity assay. The class given is biochemical. Particulars: for effect on NKA at a high concentration: high concentration (>100 μM), Figure 3. In short, it runs like this:
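Luminescent ADP detection read out enzyme activity by quantifying the ADP formed during the enzymatic first half-reaction. Assays were run in triplicate and were representative of three independent experiments. IC50 was obtained from dose-response curves by nonlinear regression.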

Assay [2] concerns MDA-MB-231 breast cancer cells. Description: Cytotoxicity assay. The note with it: Homo sapiens, MDA-MB-231, 72 h, read-out: IC50, inhibition of viability, MDA-MB-231. The class given is cell-based.
The test system of assay [3] is OVCAR5 ovarian cancer cells. Description: Cytotoxicity assay. In kind it is cell-based. The note with it: Homo sapiens, OVCAR-5, 72 h, read-out: IC50, inhibition of viability, OVCAR5.
The test system of assay [4] is MDA-MB-435 melanoma cells. Description: Cytotoxicity assay. The class given is cell-based. Particulars: Homo sapiens, MDA-MB-435, 72 h, read-out: IC50, inhibition of viability, MDA-MB-435.
The test system of assay [5] is OVCAR3 ovarian cancer cells. Description: Cytotoxicity assay. The note with it: Homo sapiens, OVCAR-3, 72 h, read-out: IC50, inhibition of viability, OVCAR3. In kind it is cell-based.
The target of assay [6] is Na+/K+-ATPase (NKA). The note with it: read-out: IC50, inhibition of NKA activity, cited from earlier work.

Regarding `CO[C@H]1C[C@H](O[C@H]2CC[C@@]3(C)[C@@H](C2)C[C@@H]2O[C@]24[C@@H]3[C@H](OC(C)=O)C(=O)[C@]2(C)[C@@H](C3=CC(=O)OC3)CC[C@]42O)O[C@@H](C)[C@@H]1OC(C)=O` [1a, (−)-11,4′-di-O-acetylcryptanoside A], the “effect on NKA at a high concentration” value in the assay with Na+/K+-ATPase (NKA) [1] is reported as “activate NKA”.

In the case of `CC(=O)O[C@H]1C(=O)[C@@]2(C)[C@H]([C@H](OC(=O)c3ccccc3)[C@]3(O)C[C@H](OC(=O)[C@H](O)[C@@H](NC(=O)c4ccccc4)c4ccccc4)C(C)=C1C3(C)C)[C@]1(OC(C)=O)CO[C@@H]1C[C@@H]2O` [Paclitaxel, paclitaxel], the IC50 in assay [2] worked out at 3.8 ± 0.1 nM; in assay [3] it was 7.3 ± 0.1 nM; in assay [4], 1.9 ± 0.1 nM; in assay [5], 4.9 ± 0.1 nM.

Turning to `CO[C@H]1C[C@H](O[C@H]2CC[C@@]3(C)[C@@H](C2)C[C@@H]2O[C@]24[C@@H]3[C@H](O)C(=O)[C@]2(C)[C@@H](C3=CC(=O)OC3)CC[C@]42O)O[C@@H](C)[C@@H]1O` [compound 1, (−)-Cryptanoside A], the IC50 on Na+/K+-ATPase (NKA) [6] (data reported previously) is 1200 ± 100 nM.

Regarding `CO[C@H]1C[C@H](O[C@H]2CC[C@@]3(C)[C@@H](C2)C[C@@H]2O[C@]24[C@@H]3[C@H](O)C(=O)[C@]2(C)[C@H](C3=CC(=O)OC3)CC[C@]42O)O[C@@H](C)[C@@H]1O` [compound 2, (−)-17-epi-cryptanoside A], at Na+/K+-ATPase (NKA) [1] (read-out: IC50, inhibition of NKA activity), the half-inhibitory concentration (IC50) was greater than 20000 nM.

As for `C[C@]12CC[C@H]3[C@@H](C=CC4=CC(=O)[C@H](O)C[C@@]43C)[C@@H]1CC[C@@H]2C(=O)O` [compound 3, (+)-2-hydroxyandrosta-4,6-diene-3-one-17-carboxylic acid], in the assay with Na+/K+-ATPase (NKA) [1], the “effect on NKA at a high concentration” value is “activate NKA”.

In the case of `C[C@H]1O[C@@H](O[C@H]2[C@@H](O)C[C@H](O[C@H]3[C@@H](O)C[C@H](O[C@H]4CC[C@@]5(C)[C@H](CC[C@@H]6[C@@H]5C[C@@H](O)[C@]5(C)[C@@H](C7=CC(=O)OC7)CC[C@]65O)C4)O[C@@H]3C)O[C@@H]2C)C[C@H](O)[C@@H]1O` [digoxin], the 50% inhibitory concentration (IC50) on Na+/K+-ATPase (NKA) [6] was 230 ± 20 nM.
